ChEMBL document CHEMBL5653630, “Activation of the p53-MDM4 regulatory axis defines the anti-tumour response to PRMT5 inhibition through its role in regulating cellular splicing” (Sci Rep, 2018)
Active and inactive are the calls of the source. The calls are words filed in the database; no cut-off is given here.

Legend:
Z-138 [1] = assay: Induction of apoptosis in human Z138 cells assessed as dead cells incubated for 6 days by annexin-V/FITC propidium iodide staining based flow cytometry analysis; format: functional, cell-based; conditions: dose 200.0 nM, time 6.0 day
Maver1 = assay: Induction of apoptosis in human MAVER-1 cells assessed as dead cells incubated for 6 days by annexin-V/FITC propidium iodide staining based flow cytometry analysis; format: functional, cell-based; conditions: dose <= 5000.0 nM, time 6.0 day
[2] = biological target: Apoptosis regulator BAX (Homo sapiens) (UniProt Q07812); assay: In vivo inhibition of PRMT5 in human Z138 cells xenografted in mouse assessed as increase in BAX expression at 100 mg/kg, po BID measured for 7 days; format: functional, organism-based; conditions: Z-138, time 7.0 day
Apoptosis regulator BAX (Homo sapiens), sequence (Q07812 whole entry): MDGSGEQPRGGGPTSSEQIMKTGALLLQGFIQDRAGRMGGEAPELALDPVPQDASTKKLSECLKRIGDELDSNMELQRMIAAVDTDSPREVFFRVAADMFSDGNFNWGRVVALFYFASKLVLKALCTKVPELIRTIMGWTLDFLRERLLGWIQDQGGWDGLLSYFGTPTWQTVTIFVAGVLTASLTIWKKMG

Z-138 [3] = assay: Induction of cell cycle arrest in human Z138 cells assessed as decrease in 4n cell population measured upto 1000 nM measured for 2 to 5 days by propidium iodide staining based flow cytometric analysis; format: functional; conditions: time 2-5 day
Z-138 [4] = assay: In vivo inhibition of PRMT5 in human Z138 cells xenografted in mouse assessed as increase in p21 expression at 100 mg/kg, po BID measured for 7 days; format: functional, organism-based; conditions: time 7.0 day
Z-138 [5] = assay: In vivo inhibition of PRMT5 in human Z138 cells xenografted in po dosed mouse assessed as reduction in SDMA level measured for 7 days; format: functional, organism-based; conditions: dose 0.2-100 mg/kg, time 7.0 day
SCaBER = assay: Antiproliferative activity against human SCaBER cells assessed as cell growth inhibition incubated for 6 days by celltiter-glo assay; format: functional; conditions: 144 h, time 6 day
SK-OV-3 = assay: Antiproliferative activity against human SK-OV-3 cells assessed as cell growth inhibition incubated for 10 days; format: functional; conditions: SK-OV-3, 240 h, time 10 day
A549 = assay: Antiproliferative activity against human A549 cells assessed as cell growth inhibition incubated for 10 days; format: functional; conditions: A549, 240 h, time 10 day
Method in brief: (§1)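 Cells kept in RPMI-1640 with 10% FBS, 2 mM L-alanyl-L-glutamine and 1 mM Na pyruvate (or a special medium) at 37°C, 5% CO2. Compound added 24 h after seeding, 10 concentrations in 3.16-fold dilution, 0.1% DMSO final. Medium replaced and cells re-dosed at 168 h; 240 h incubation. Nuclei fixed, dye-stained and imaged. gIC50 = growth midway between untreated and time-zero cell counts, from a 4-parameter fit.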

786-0 = assay: Antiproliferative activity against human 786-0 cells assessed as cell growth inhibition incubated for 10 days; format: functional; conditions: 786-0, 240 h, time 10 day; method in brief: as §1
DoTc2-4510 = assay: Antiproliferative activity against human DoTc2-4510 cells assessed as cell growth inhibition incubated for 10 days; format: functional; conditions: DoTc2-4510, 240 h, time 10 day
Method in brief: (§2)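 Outsourced panel run in 384-well plates. Cells were grown in RPMI-1640/10% FBS or a special medium at 37°C, 5% CO2. Compound was added 24 h after seeding as a 10-point, 3.16-fold series in 0.1% DMSO. Medium was refreshed and cells re-dosed at 168 h, with a time-zero plate kept. At 240 h cells were fixed, nuclei stained and imaged. gIC50 is growth midway between untreated and time zero, from a 4-parameter fit.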

CAKI-2 = assay: Antiproliferative activity against human CAKI-2 cells assessed as cell growth inhibition incubated for 10 days; format: functional; conditions: CAKI-2, 240 h, time 10 day; method in brief: as §1
SNU-5 = assay: Antiproliferative activity against human SNU-5 cells assessed as cell growth inhibition incubated for 10 days; format: functional; conditions: SNU-5, 240 h, time 10 day
RD = assay: Antiproliferative activity against human RD cells assessed as cell growth inhibition incubated for 10 days; format: functional; conditions: 240 h, time 10 day
HT-29 = assay: Antiproliferative activity against human HT-29 cells assessed as cell growth inhibition incubated for 10 days; format: functional; conditions: HT-29, 240 h, time 10 day; method in brief: as §2
SW872 = assay: Antiproliferative activity against human SW872 cells assessed as cell growth inhibition incubated for 10 days; format: functional; conditions: SW872, 240 h, time 10 day
SW1783 = assay: Antiproliferative activity against human SW1783 cells assessed as cell growth inhibition incubated for 10 days; format: functional; conditions: SW1783, 240 h, time 10 day
HT-3 = assay: Antiproliferative activity against human HT-3 cells assessed as cell growth inhibition incubated for 10 days; format: functional; conditions: HT-3, 240 h, time 10 day; method in brief: as §2
HCT-116 = assay: Antiproliferative activity against human HCT-116 cells assessed as cell growth inhibition incubated for 10 days; format: functional; conditions: HCT-116, 240 h, time 10 day; method in brief: as §2
COLO 320DM = assay: Antiproliferative activity against human Colo 320DM cells assessed as cell growth inhibition incubated for 10 days; format: functional; conditions: 240 h, time 10 day; method in brief: as §2
SCC-4 = assay: Antiproliferative activity against human SCC-4 cells assessed as cell growth inhibition incubated for 10 days; format: functional; conditions: SCC-4, 240 h, time 10 day
SK-NEP-1 = assay: Antiproliferative activity against human SK-NEP-1 cells assessed as cell growth inhibition incubated for 10 days; format: functional; conditions: SK-NEP-1, 240 h, time 10 day
SW 962 = assay: Antiproliferative activity against human SW 962 cells assessed as cell growth inhibition incubated for 10 days; format: functional; conditions: SW 962, 240 h, time 10 day
OE19 = assay: Antiproliferative activity against human OE19 cells assessed as cell growth inhibition incubated for 10 days; format: functional; conditions: OE19, 240 h, time 10 day
HuP-T4 = assay: Antiproliferative activity against human HuP-T4 cells assessed as cell growth inhibition incubated for 10 days; format: functional; conditions: HuP-T4, 240 h, time 10 day
Method in brief: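 Cells grown at 37°C under 5% CO2 in RPMI-1640 with 10% FBS, 2 mM L-alanyl-L-glutamine and 1 mM pyruvate (or a special medium), then seeded in 384-well plates. Compound was added 24 h later as a 10-point, 3.16-fold series in 0.1% DMSO final. Medium was replaced and cells re-dosed at 168 h; 240 h total. Nuclear-dye imaging gave cell counts, with a time-zero plate. gIC50 is growth halfway to time zero, from a 4-parameter fit.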

CAPAN-1 = assay: Antiproliferative activity against human CAPAN-1 cells assessed as cell growth inhibition incubated for 10 days; format: functional; conditions: CAPAN-1, 240 h, time 10 day; method in brief: as §1
SNU-16 = assay: Antiproliferative activity against human SNU-16 cells assessed as cell growth inhibition incubated for 10 days; format: functional; conditions: SNU-16, 240 h, time 10 day
SW1088 = assay: Antiproliferative activity against human SW1088 cells assessed as cell growth inhibition incubated for 10 days; format: functional; conditions: SW1088, 240 h, time 10 day
AGS = assay: Antiproliferative activity against human AGS cells assessed as cell growth inhibition incubated for 10 days; format: functional; conditions: 240 h, time 10 day; method in brief: as §1
D283 Med = assay: Antiproliferative activity against human D283 Med cells assessed as cell growth inhibition incubated for 10 days; format: functional; conditions: 240 h, time 10 day; method in brief: as §2
EM-2 = assay: Antiproliferative activity against human EM-2 cells assessed as cell growth inhibition incubated for 10 days; format: functional; conditions: EM-2, 240 h, time 10 day; method in brief: as §2
HEC-1-A = assay: Antiproliferative activity against human HEC-1-A cells assessed as cell growth inhibition incubated for 10 days; format: functional; conditions: 240 h, time 10 day; method in brief: as §2
DOHH-2 = assay: Antiproliferative activity against human DOHH-2 cells assessed as cell growth inhibition incubated for 6 days by celltiter-glo assay; format: functional; conditions: DOHH-2, 144 h, time 6 day

## CC(=O)N1CCC(Nc2cc(C(=O)NC[C@H](O)CN3CCc4ccccc4C3)ncn2)CC1 [PEMRAMETOSTAT]
Z-138 [1]
  Activity: Dose-Dependent Effect
Maver1
  Activity: Dose-Dependent Effect
[2]
  inhibition: Active
Z-138 [3]
  Activity: Active
Z-138 [4]
  inhibition: Active
Z-138 [5]
  inhibition: Dose-Dependent Effect
SCaBER
  GI50: 198 nM

## O=C(NC[C@H](O)CN1CCc2ccccc2C1)c1ccnc(NC2CCC2)c1
SK-OV-3
  GI50: 52.6 nM
A549
  GI50: 80.9 nM
786-0
  GI50: 20.3 nM
DoTc2-4510
  GI50: 95.8 nM
CAKI-2
  GI50: 114 nM
SNU-5
  GI50: 110 nM
RD
  GI50: 639 nM
HT-29
  GI50: 95.2 nM
SW872
  GI50: 54 nM
SW1783
  GI50: 389 nM
HT-3
  GI50: 10000 nM
HCT-116
  GI50: 166 nM
COLO 320DM
  GI50: 82.5 nM
SCC-4
  GI50: 286 nM
SK-NEP-1
  GI50: 264 nM
SW 962
  GI50: 203 nM
OE19
  GI50: 98 nM
HuP-T4
  GI50: 84.9 nM
CAPAN-1
  GI50: 370 nM
SNU-16
  GI50: 34.4 nM
SW1088
  GI50: 40.5 nM
AGS
  GI50: 2030 nM
D283 Med
  GI50: 23.5 nM
EM-2
  GI50: 94 nM
HEC-1-A
  GI50: 2440 nM
DOHH-2
  GI50: 116 nM
